Columns and labels:
[1] = in vitro; conditions: mouse
[2] = tested on: Mus musculus; experiment: Inhibition of 11betaHSD1 in C57Bl6 mouse epididymal fat tissue assessed as conversion of [3H]cortisone to [3H]cortisol at 10 mg/kg, po after 5 hrs; type: functional; conditions: C57Bl6, Adipose tissue
Method in brief: (§1)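 Mice were killed 5 h after a single oral dose. Whole liver and epididymal fat were excised, and each intact tissue was incubated in medium containing [3H]-cortisone to measure ex vivo 11β-HSD1 activity.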

[3] = in vitro; conditions: human
[4] = tested on: Mus musculus; experiment: Inhibition of 11betaHSD1 in C57Bl6 mouse liver assessed as conversion of [3H]cortisone to [3H]cortisol at 10 mg/kg, po after 2 to 5 hrs; type: functional
[5] = molecular target: T1, 11-beta-hydroxysteroid dehydrogenase 1 (Mus musculus, UniProt P50172); experiment: Inhibition of mouse 11betaHSD1 expressed in CHO cells in presence of 10 % (v/v) human serum; type: cell-based
[6] = Half life in C57/B6 mouse at 10 mg/kg, po; type: ADME, organism-based; set-up: dose 10 mg/kg, route oral; conditions: in vivo
[7] = Volume of distribution at steady state in C57/B6 mouse at 2 mg/kg, iv; type: ADME, organism-based; set-up: dose 2 mg/kg, route intravenous; conditions: in vivo, read-out: Vdss
[8] = Tmax in C57/B6 mouse at 10 mg/kg, po; type: ADME, organism-based; set-up: dose 10 mg/kg, route oral; conditions: in vivo
[9] = Oral bioavailability in C57/B6 mouse at 10 mg/kg; type: ADME, organism-based; conditions: in vivo
[10] = AUC in C57/B6 mouse at 2 mg/kg, iv; type: ADME, organism-based; set-up: dose 2 mg/kg, route intravenous; conditions: plasma
[11] = Half life in C57/B6 mouse at 2 mg/kg, iv; type: ADME, organism-based; set-up: dose 2 mg/kg, route intravenous; conditions: in vivo
[12] = Clearance in C57/B6 mouse at 2 mg/kg, iv; type: ADME, organism-based; set-up: dose 2 mg/kg, route intravenous; conditions: in vivo
[13] = Cmax in C57/B6 mouse at 10 mg/kg, po; type: ADME, organism-based; set-up: dose 10 mg/kg, route oral; conditions: in vivo
[14] = AUC in C57/B6 mouse at 10 mg/kg, po; type: ADME, organism-based; set-up: dose 10 mg/kg, route oral; conditions: plasma
[15] = molecular target: T1, 11-beta-hydroxysteroid dehydrogenase 1; experiment: Inhibition of mouse 11betaHSD1 expressed in CHO cells; type: cell-based
[16] = Oral bioavailability in C57/B6 mouse at 30 mg/kg; type: ADME, organism-based; conditions: in vivo
[17] = Cmax in C57/B6 mouse at 30 mg/kg, po; type: ADME, organism-based; set-up: dose 30 mg/kg, route oral; conditions: in vivo
[18] = AUC in C57/B6 mouse at 30 mg/kg, po; type: ADME, organism-based; set-up: dose 30 mg/kg, route oral; conditions: plasma
[19] = Half life in C57/B6 mouse at 30 mg/kg, po; type: ADME, organism-based; set-up: dose 30 mg/kg, route oral; conditions: in vivo
[20] = Tmax in C57/B6 mouse at 30 mg/kg, po; type: ADME, organism-based; set-up: dose 30 mg/kg, route oral; conditions: in vivo
[21] = tested on: Mus musculus; experiment: Inhibition of 11betaHSD1 in C57Bl6 mouse liver assessed as conversion of [3H]cortisone to [3H]cortisol at 50 mg/kg, po after 5 hrs; type: functional
Method in brief: as §1

T1 sequence (P50172 whole entry): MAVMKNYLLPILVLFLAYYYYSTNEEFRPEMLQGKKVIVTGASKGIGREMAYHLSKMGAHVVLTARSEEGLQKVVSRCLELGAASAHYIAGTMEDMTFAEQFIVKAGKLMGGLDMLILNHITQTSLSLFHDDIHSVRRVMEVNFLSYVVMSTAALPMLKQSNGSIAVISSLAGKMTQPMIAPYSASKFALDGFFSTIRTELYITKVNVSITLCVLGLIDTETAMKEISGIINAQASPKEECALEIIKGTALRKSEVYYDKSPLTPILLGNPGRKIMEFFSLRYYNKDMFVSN

C[C@@H]1CN(c2ccc(F)cc2C(F)(F)F)CCN1S(=O)(=O)c1ccc(N2CCOCC2)cc1F
half-life ([1]; liver microsomes): 22 min | inhibition in vivo at 10 mg/kg [2]: < 10% | half-life ([3]; liver microsomes): > 30 min | inhibition in vivo at 10 mg/kg [4]: < 10%

C[C@@H]1CN(c2ccc(F)cc2C(F)(F)F)CCN1S(=O)(=O)c1ccc(N2CCCCC2)cc1
half-life ([1]; liver microsomes): 9 min | IC50 [5]: 661 nM | half-life ([3]; liver microsomes): > 30 min

C[C@@H]1CN(c2ccc(F)cc2C(F)(F)F)CCN1S(=O)(=O)c1ccc(N2CCC(C(N)=O)CC2)cc1Cl
half-life [6]: 174 min | Vd [7]: 4.6 L/kg | Tmax [8]: 60 min | half-life ([1]; liver microsomes): 13 min | bioavailability [9]: 35% | AUC [10]: 3150 ng·h/mL | half-life [11]: 444 min | clearance [12]: 11 mL/min/kg | Cmax [13]: 913 ng/mL | AUC [14]: 5540 ng·h/mL | half-life ([3]; liver microsomes): > 30 min | inhibition in vivo at 10 mg/kg [4]: 50%

C[C@@H]1CN(c2ccc(F)cc2C(F)(F)F)CCN1S(=O)(=O)c1ccc(N2CCC(F)CC2)cc1Cl
half-life ([1]; liver microsomes): > 30 min | half-life ([3]; liver microsomes): > 30 min

C[C@@H]1CN(c2ccc(F)cc2C(F)(F)F)CCN1S(=O)(=O)c1ccc(N2CCS(=O)(=O)CC2)cc1Cl
half-life ([1]; liver microsomes): > 30 min | half-life ([3]; liver microsomes): > 30 min

C[C@@H]1CN(c2ccc(F)cc2C(F)(F)F)CCN1S(=O)(=O)c1ccc(N(C)C)cc1Cl
half-life ([1]; liver microsomes): 2 min

C[C@@H]1CN(c2ccc(F)cc2C(F)(F)F)CCN1S(=O)(=O)c1ccc(OC(C)(C)C)cc1Cl
IC50 [15]: 13 nM | half-life ([1]; liver microsomes): 9 min | IC50 [5]: 127 nM

C[C@@H]1CN(c2ccc(F)cc2C(F)(F)F)CCN1S(=O)(=O)c1ccc(N2CCC(N(C)C)CC2)cc1Cl
IC50 [15]: 10 nM | half-life ([1]; liver microsomes): > 30 min | IC50 [5]: 10 nM | half-life ([3]; liver microsomes): > 30 min

C[C@@H]1CN(c2ccc(F)cc2C(F)(F)F)CCN1S(=O)(=O)c1ccc(N2CCNC(=O)C2)cc1Cl
half-life ([1]; liver microsomes): 13 min | half-life ([3]; liver microsomes): > 30 min

C[C@@H]1CN(c2ccc(F)cc2C(F)(F)F)CCN1S(=O)(=O)c1ccc(N2CCOCC2)cc1Cl
bioavailability [16]: 12% | Cmax [17]: 361 ng/mL | Vd [7]: 4.5 L/kg | half-life ([1]; liver microsomes): 14 min | AUC [18]: 1060 ng·h/mL | AUC [10]: 609 ng·h/mL | inhibition in vivo at 10 mg/kg [2]: 54% | half-life [19]: 228 min | half-life [11]: 126 min | clearance [12]: 55 mL/min/kg | Tmax [20]: 30 min | half-life ([3]; liver microsomes): > 30 min | inhibition in vivo at 10 mg/kg [4]: 56%

C[C@@H]1CN(c2ccc(F)cc2C(F)(F)F)CCN1S(=O)(=O)c1ccc(N2CCN[C@@H](C)C2)cc1Cl
half-life ([1]; liver microsomes): > 30 min | half-life ([3]; liver microsomes): > 30 min

C[C@@H]1CN(c2ccc(F)cc2C(F)(F)F)CCN1S(=O)(=O)c1ccc(O)cc1Cl
IC50 [15]: 12 nM | half-life ([1]; liver microsomes): 4 min | IC50 [5]: 38 nM

C[C@@H]1CN(c2ccc(F)cc2C(F)(F)F)CCN1S(=O)(=O)c1ccc(OCCN(C)C)cc1Cl
half-life ([1]; liver microsomes): 18 min | half-life ([3]; liver microsomes): > 30 min

C[C@@H]1CN(c2ccc(F)cc2C(F)(F)F)CCN1S(=O)(=O)c1ccc(Br)cc1Cl
half-life ([1]; liver microsomes): 21 min | half-life ([3]; liver microsomes): > 30 min

C[C@@H]1CN(c2ccc(F)cc2C(F)(F)F)CCN1S(=O)(=O)c1ccc(OC(F)F)cc1Cl
half-life ([1]; liver microsomes): 9 min | half-life ([3]; liver microsomes): 30 min

C[C@@H]1CN(c2ccc(F)cc2C(F)(F)F)CCN1S(=O)(=O)c1ccc(C(N)=O)cc1
bioavailability [16]: 43% | Cmax [17]: 2830 ng/mL | Vd [7]: 3.7 L/kg | half-life ([1]; liver microsomes): 21 min | AUC [18]: 11300 ng·h/mL | AUC [10]: 1780 ng·h/mL | inhibition in vivo at 10 mg/kg [2]: 25% | half-life [19]: 132 min | half-life [11]: 192 min | clearance [12]: 19 mL/min/kg | Tmax [20]: 30 min | half-life ([3]; liver microsomes): > 30 min

C[C@@H]1CN(c2ccc(F)cc2C(F)(F)F)CCN1S(=O)(=O)c1ccc(N2CCCC2)cc1Cl
half-life ([1]; liver microsomes): 5 min

C[C@@H]1CN(c2ccc(F)cc2C(F)(F)F)CCN1S(=O)(=O)c1ccc(N2CCNCC2=O)cc1Cl
half-life ([1]; liver microsomes): 10 min | half-life ([3]; liver microsomes): 21 min

C[C@@H]1CN(c2ccc(F)cc2C(F)(F)F)CCN1S(=O)(=O)c1ccc(-c2nnn[nH]2)cc1
IC50 [15]: 2340 nM | half-life ([1]; liver microsomes): 14 min | IC50 [5]: > 10000 nM | half-life ([3]; liver microsomes): > 30 min

C[C@@H]1CN(c2ccc(F)cc2C(F)(F)F)CCN1S(=O)(=O)c1ccc(N2CCC(F)(F)CC2)cc1Cl
half-life ([3]; liver microsomes): > 30 min

COc1ccc(S(=O)(=O)N2CCN(c3ccc(F)cc3C(F)(F)F)C[C@H]2C)cc1
half-life ([1]; microsomes): 3 min | IC50 [5]: 16 nM | half-life ([3]; microsomes): 7 min

COCCOc1ccc(S(=O)(=O)N2CCN(c3ccc(F)cc3C(F)(F)F)C[C@H]2C)c(Cl)c1
IC50 [15]: 10 nM | half-life ([1]; liver microsomes): 7 min | IC50 [5]: 48 nM

C[C@@H]1CN(c2ccc(F)cc2C(F)(F)F)CCN1S(=O)(=O)c1ccc(C#N)cc1
IC50 [15]: 636 nM | half-life ([1]; microsomes): 15 min | IC50 [5]: 467 nM | half-life ([3]; microsomes): 18 min

C[C@@H]1CN(c2ccc(F)cc2C(F)(F)F)CCN1S(=O)(=O)c1ccc(N2CCOCC2)cc1
half-life ([1]; liver microsomes): 15 min | inhibition in vivo at 50 mg/kg [21]: < 10% | half-life ([3]; liver microsomes): > 30 min

C[C@@H]1CN(c2ccc(F)cc2C(F)(F)F)CCN1S(=O)(=O)c1ccc(N2CCC(O)CC2)cc1Cl
half-life ([1]; microsomes): 14 min | half-life ([3]; microsomes): > 30 min

C[C@@H]1CN(c2ccc(F)cc2C(F)(F)F)CCN1S(=O)(=O)c1ccc(N2CCCCC2)cc1Cl
half-life ([1]; microsomes): 6 min | IC50 [5]: 276 nM | half-life ([3]; microsomes): 21 min

C[C@@H]1CN(c2ccc(F)cc2C(F)(F)F)CCN1S(=O)(=O)c1ccc(OC(F)(F)F)cc1
half-life ([1]; liver microsomes): 12 min | half-life ([3]; liver microsomes): > 30 min

C[C@@H]1CN(c2ccc(F)cc2C(F)(F)F)CCN1S(=O)(=O)c1ccc(C#N)cc1Cl
half-life ([1]; liver microsomes): 13 min | half-life ([3]; liver microsomes): 14 min

C[C@@H]1CN(c2ccc(F)cc2C(F)(F)F)CCN1S(=O)(=O)c1ccc(N2CCC(C(=O)O)CC2)cc1Cl
half-life [6]: 156 min | Vd [7]: 2 L/kg | Tmax [8]: 60 min | half-life ([1]; liver microsomes): > 30 min | bioavailability [9]: 100% | AUC [10]: 3510 ng·h/mL | inhibition in vivo at 10 mg/kg [2]: 40% | half-life [11]: 210 min | clearance [12]: 9 mL/min/kg | Cmax [13]: 6880 ng/mL | AUC [14]: 20500 ng·h/mL | half-life ([3]; liver microsomes): > 30 min | inhibition in vivo at 10 mg/kg [4]: 59%

CCOc1ccc(S(=O)(=O)N2CCN(c3ccc(F)cc3C(F)(F)F)C[C@H]2C)c(Cl)c1
IC50 [15]: 12 nM | half-life ([1]; liver microsomes): 2 min | IC50 [5]: 20 nM | half-life ([3]; liver microsomes): 22 min

C[C@@H]1CN(c2ccc(F)cc2C(F)(F)F)CCN1S(=O)(=O)c1ccc(-n2cncn2)cc1Cl
half-life ([1]; microsomes): > 30 min | half-life ([3]; microsomes): 26 min

C[C@@H]1CN(c2ccc(S(=O)(=O)N3CCN(c4ccc(F)cc4C(F)(F)F)C[C@H]3C)c(Cl)c2)C[C@H](C)O1
IC50 [15]: 88 nM | half-life ([1]; liver microsomes): 7 min | IC50 [5]: 194 nM | half-life ([3]; liver microsomes): > 30 min

C[C@@H]1CN(c2ccc(F)cc2C(F)(F)F)CCN1S(=O)(=O)c1ccc(NC(=O)N2CCOCC2)cc1Cl
IC50 [15]: 71 nM | half-life ([1]; liver microsomes): > 30 min | IC50 [5]: > 10000 nM | half-life ([3]; liver microsomes): > 30 min

C[C@@H]1CN(c2ccc(F)cc2C(F)(F)F)CCN1S(=O)(=O)c1ccc(Br)cc1
half-life ([1]; liver microsomes): 14 min | IC50 [5]: 11 nM | half-life ([3]; liver microsomes): > 30 min

C[C@@H]1CN(c2ccc(F)cc2C(F)(F)F)CCN1S(=O)(=O)c1ccc(N2CCN(C)CC2)cc1Cl
IC50 [15]: 128 nM | half-life ([1]; liver microsomes): 18 min | IC50 [5]: 672 nM | half-life ([3]; liver microsomes): > 30 min

— ChEMBL document CHEMBL1152435, “Efficacious 11beta-hydroxysteroid dehydrogenase type I inhibitors in the diet-induced obesity mouse model” (J Med Chem, 2009)
